RanGTP-Impb inh = inhibitors of RanGTP-importin-beta interaction, primary screen, biochemical, FRET, CFP-Ran, YFP-importin-beta, homogeneous. Ran GTPase (GTP-bound) - importin-beta complex. AID 2216, 2009. inhibition, % (no concentration beside the values). 300,000 compounds, 1.1% hits. cell-free CFP-Ran/YFP-importin-beta FRET ratio;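 active = more than half of the replicate wells show a fall in the fluorescence ratio signal beyond about 16%, limit read from the data, passing the limit was not always enough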
LANA-H2B inh = blockers of LANA interaction with H2A/H2B – biochemical, FP readout, HTS, primary screen. Protein LANA1 (Human herpesvirus 8 type P (isolate GK18)), Q9QR71. cell-free LANA-H2A/H2B peptide, fluorescence polarization. inhibition, % (concentration not given with the values). 320,000 compounds, 0.6% hits; in the data active = inhibition mostly above about 10%, no sharp cut-off; inactive = mostly below about 6.7%
Target sequence (Q9QR71 whole entry, looked up): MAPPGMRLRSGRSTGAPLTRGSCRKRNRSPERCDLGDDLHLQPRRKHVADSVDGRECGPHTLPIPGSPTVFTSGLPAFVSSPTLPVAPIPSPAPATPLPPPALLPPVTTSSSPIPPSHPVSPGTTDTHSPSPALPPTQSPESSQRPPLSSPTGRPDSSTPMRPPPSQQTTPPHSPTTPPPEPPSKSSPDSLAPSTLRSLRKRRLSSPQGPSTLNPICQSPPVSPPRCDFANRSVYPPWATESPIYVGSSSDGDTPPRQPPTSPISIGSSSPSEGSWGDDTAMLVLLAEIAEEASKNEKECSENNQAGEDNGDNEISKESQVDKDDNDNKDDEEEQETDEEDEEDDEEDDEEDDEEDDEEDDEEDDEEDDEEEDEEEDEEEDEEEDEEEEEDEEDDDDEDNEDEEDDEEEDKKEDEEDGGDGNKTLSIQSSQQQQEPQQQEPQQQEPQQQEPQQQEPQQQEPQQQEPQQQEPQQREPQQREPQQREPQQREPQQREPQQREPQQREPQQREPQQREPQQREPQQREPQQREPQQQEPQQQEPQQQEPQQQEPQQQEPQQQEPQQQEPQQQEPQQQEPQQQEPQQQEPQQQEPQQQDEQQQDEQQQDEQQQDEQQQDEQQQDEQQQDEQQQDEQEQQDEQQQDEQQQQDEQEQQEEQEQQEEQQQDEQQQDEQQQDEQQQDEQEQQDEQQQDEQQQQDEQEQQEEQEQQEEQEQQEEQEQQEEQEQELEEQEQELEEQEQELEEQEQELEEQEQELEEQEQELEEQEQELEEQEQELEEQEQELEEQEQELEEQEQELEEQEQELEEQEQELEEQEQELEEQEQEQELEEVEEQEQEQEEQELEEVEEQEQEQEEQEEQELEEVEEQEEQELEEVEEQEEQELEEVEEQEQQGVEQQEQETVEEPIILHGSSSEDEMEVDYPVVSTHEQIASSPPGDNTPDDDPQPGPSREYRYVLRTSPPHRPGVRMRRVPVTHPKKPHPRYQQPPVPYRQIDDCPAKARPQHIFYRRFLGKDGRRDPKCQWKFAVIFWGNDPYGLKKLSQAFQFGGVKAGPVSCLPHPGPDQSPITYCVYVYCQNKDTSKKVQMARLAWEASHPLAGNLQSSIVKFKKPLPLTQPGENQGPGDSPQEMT
Runt-CBFb FRET = inhibitors of RUNX1 Runt–CBFb binding, primary screen, biochemical, FRET, Cerulean-Runt, Venus-CBFb, uHTS; 220,000 compounds, 0.46% hits; Cerulean-Runt/Venus-CBFb FRET ratio 530/480, 1 h; Runt-related transcription factor 1 (Homo sapiens) + Core-binding factor subunit beta …; inhibition, % at 20 µM;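 active = inhibition over about 50% at 20 µM in the single-dose screen, limit read from the data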
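Reagent – Venus-CBFb binding partner, 100 nM · Assay system – Cerulean-tagged RUNX1 Runt domain (FRET donor) fusion protein · Input – 100 nM per protein · Incubation – two 1 h room-temperature incubations shielded from light · Measured by – FRET fluorescence · Medium – Tris buffer pH 7.5 with salts and BSA · Benchmarks – unlabeled CBFb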
EBV gp42 block = Epstein-Barr virus gp42 inhibitors, primary screen, biochemical, uHTS, fluorescence polarization; Glycoprotein 42 (Epstein-Barr virus (strain AG876)), Q1HVG2; Fluorescence polarization binding assay, mP read-out; inhibition, % (tested at 21.74 µM); 220,000 compounds, 0.42% hits; AID 1085, 2008; in the data active = inhibition above about 50%
Runt-SMMHC FRET = inhibitors of RUNX1 Runt–CBFb-SMMHC binding, primary screen, biochemical, FRET, Cerulean-Runt, Venus-CBFb-SMMHC, uHTS | 220,000 compounds, 0.74% hits | inhibition, % at 20 µM | Runt-related transcription factor 1 (Homo sapiens) + Core-binding factor subunit beta … | Cerulean-Runt/Venus-CBFb-SMMHC FRET ratio 530/480, 1 h;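 active = mean inhibition across duplicate retests at 20 µM reaching about 50%, limit read from the data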;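 note: inhibitors lower the FRET ratio by blocking Runt binding to CBFb-SMMHC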
MEX-5 binding = MEX-5 zinc finger RNA-binding disruptors – biochemical, C. elegans, fluorescence polarization, MLPCN library, primary screen; MEX-5/FITC-TCR2 RNA binding; hits give low values; 300,000 compounds, 0.38% hits; Zinc finger protein mex-5 (Caenorhabditis elegans), Q9XUB2; activity score (negative = inhibition of binding), % at 10 µM;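 active = inhibition past about -25% in most replicates, and total fluorescence under double the plate's negative control median, limit read from the data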
Runt-CBFb TRFRET = inhibitors of RUNX1 Runt–CBFb binding, biochemical, TR-FRET; inhibition, % at 20 µM; AID 1502, 2009; shares compounds with Runt-CBFb FRET; TR-FRET RUNX1 Runt domain-CBFb binding; 480 compounds, 20% hits; in the data active = inhibition above about 40%
YIC FRET counter = YIC intramolecular FRET probe signal interference, dose response, counter-screen for RanGTP-importin-beta inhibitor project, biochemical, fluorescence FRET. shares compounds with RanGTP-Impb inh. Purified YIC probe, intramolecular FRET ratio YFP/CFP. IC50, µM. 1,000 compounds, 40% hits. AID 435026, 2010;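 active = fitted half-maximal inhibitory concentration no more than tenfold above the top dose tested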
Large screens that a line does not name were inactive (follow-up assays come after a bar, where shown). Rows were chosen to be rich in hits. Some 2.4% of all compounds tested hit in one or more screens of this group.

O=c1[nH]c(O)c(/C=C2/C=CC(c3cc(Cl)ccc3Cl)=N2)c(=O)[nH]1	RanGTP-Impb inh 37.9, Runt-CBFb FRET 115.2, Runt-SMMHC FRET 80.2 | YIC FRET counter 4.04
CC12CN3CCN(C1)CC(C)(C3)C2=NN	none
Cc1c(OC(=O)N(C)C)ccc2c1O/C(=C\c1ccco1)C2=O	RanGTP-Impb inh 29.9 (no result: Runt-CBFb FRET, EBV gp42 block, Runt-SMMHC FRET) | YIC FRET counter 11.7
CCCNC(=O)N1[C@H]2CC[C@@H]1C(C(=O)OC)=C(c1ccc(OC(F)(F)F)cc1)C2	none (no result: RanGTP-Impb inh, Runt-CBFb FRET, EBV gp42 block, Runt-SMMHC FRET, MEX-5 binding)
CCc1ccc(N2C(=O)NC(=O)/C(=C\c3cc(C)n(-c4cc(C(=O)O)cc(C(=O)O)c4)c3C)C2=O)cc1	RanGTP-Impb inh 19.2 (no result: Runt-CBFb FRET, EBV gp42 block, Runt-SMMHC FRET) | YIC FRET counter inactive
Cc1sc2nc(COC(=O)Cc3ccccc3)[nH]c(=O)c2c1C	RanGTP-Impb inh 20.1 | YIC FRET counter inactive
CCOC(=O)c1c(N)n(CCCOC(=O)c2ccco2)c2nc3ccccc3nc12	RanGTP-Impb inh 23.5, Runt-CBFb FRET 72.4, Runt-SMMHC FRET 116.0 (no result: EBV gp42 block) | Runt-CBFb TRFRET inactive | YIC FRET counter 23.8
CCOC(=O)c1ccc(N=Cc2c(O)n(-c3ccc(OC)cc3)c(=S)[nH]c2=O)cc1	none
CC(C)CCn1c(=O)c(C(=O)NCc2ccco2)c(O)c2ccccc21	none
Cc1ccc(-n2c(O)c(/C=N/NC(=O)c3ccncc3)c(=O)[nH]c2=O)cc1	none
COc1ccc(CCn2c(O)c(/C=N/NC(=O)c3ccncc3)c(=O)[nH]c2=O)cc1OC	none
NC(N)=N/N=C/c1ccc(N(c2ccccc2)c2ccccc2)cc1	RanGTP-Impb inh 23.1 (no result: Runt-CBFb FRET, EBV gp42 block, Runt-SMMHC FRET) | YIC FRET counter inactive
Nc1ccc(C2(c3ccc(N)cc3)CN3CCC2CC3)cc1	RanGTP-Impb inh 48.6 | YIC FRET counter inactive
CCN1C[C@@]2(COC)C3[C@@H](OC)[C@H]4[C@@H]1[C@@]3(C1C[C@@]3(O)[C@H](OC(=O)c5ccccc5)C1[C@]4(OC(C)=O)[C@@H](O)[C@H]3OC)[C@@H](OC)C[C@H]2O (stereo partly specified)	none (no result: Runt-CBFb FRET, EBV gp42 block, Runt-SMMHC FRET)
Cc1cc(/C=C2\C(=O)NC(=O)N(c3ccc(F)cc3)C2=O)c(C)n1-c1ccc(C(=O)O)cc1	RanGTP-Impb inh 17.7 | YIC FRET counter inactive
O=C(O)Cn1cc(/C=C2\C(=O)NC(=O)N(c3ccc(Cl)cc3)C2=O)c2ccccc21	MEX-5 binding inconclusive (no result: Runt-CBFb FRET, EBV gp42 block, Runt-SMMHC FRET)
O=C(N/N=C/c1c(O)n(-c2ccccc2)c(=O)[nH]c1=O)c1ccncc1	none (no result: MEX-5 binding)
COC(=O)C1=C(c2cccc(OCc3ccccc3)c2)C[C@@H]2CC[C@H]1N2C(=O)NCc1ccc([N+](=O)[O-])cc1	none (no result: RanGTP-Impb inh, Runt-CBFb FRET, EBV gp42 block, Runt-SMMHC FRET, MEX-5 binding)
O=c1[nH]c(=O)n(-c2cccc3ccccc23)c(O)c1/C=N/N1CCCCCC1	RanGTP-Impb inh 21.9 | YIC FRET counter inactive
Cc1ccc(-n2c(O)c(/C=N/N3CCCCCC3)c(=O)[nH]c2=O)cc1C	RanGTP-Impb inh 22.1 | YIC FRET counter inactive
